# ChEMBL document CHEMBL4038284, “Synthesis of novel quinoline-based 4,5-dihydro-1H-pyrazoles as potential anticancer, antifungal, antibacterial and antiprotozoal agents” (Eur J Med Chem, 2017)
# Calls of active or inactive are those of the source. The rule behind the calls is not given here.
# Legend:
# NCI/ADR-RES = test: Growth inhibition of human NCI/ADR-RES cells incubated for 48 hrs by sulforhodamine B assay; format: functional; conditions: for CC50: read-out: LC50 (the source's name)
# Method in brief: (§1)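 NCI 60-line screen. Cells in RPMI-1640 with 5% FBS and 2 mM L-glutamine, preincubated 24 h, then time-zero plates TCA-fixed. Compounds from DMSO stocks given at five final concentrations (100, 10, 1.0, 0.1, 0.01 µM) for 48 h at 37 °C, 5% CO2. Cells fixed with 10% TCA, SRB-stained, read at 515 nm. GI50 is the concentration giving 50% lower net protein increase versus control.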
# U-251 = test: Growth inhibition of human U251 cells incubated for 48 hrs by sulforhodamine B assay; format: functional; conditions: U-251, 48 h; for CC50: read-out: LC50 (the source's name)
# Method in brief: (§2)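 NCI-60 panel cells grown in RPMI-1640 with 5% FBS and 2 mM L-glutamine, preincubated 24 h at 37 °C/5% CO2. Time-zero plates were TCA-fixed at compound addition. DMSO stocks were diluted in medium and tested at five final concentrations (100, 10, 1.0, 0.1, 0.01 µM) for 48 h. Cells were TCA-fixed, stained with SRB and read at 515 nm. GI50 = 50% lower net protein increase versus control.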
# Malme-3M = test: Growth inhibition of human MALME-3M cells incubated for 48 hrs by sulforhodamine B assay; format: functional; conditions: for CC50: read-out: LC50 (the source's name)
# Method in brief: (§3)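 Five-dose NCI SRB assay at 100, 10, 1.0, 0.1 and 0.01 μM for 48 h at 37 °C, 5% CO2. Medium was RPMI-1640 with 5% FBS and 2 mM glutamine. Time-zero plates were TCA-fixed at compound addition, A515 read after SRB staining. GI50 was solved from [(Ti−Tz)/(C−Tz)]×100 = 50. Values beyond the tested range are given as > or <.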
# KM12 = test: Growth inhibition of human KM12 cells incubated for 48 hrs by sulforhodamine B assay; format: functional; conditions: KM12, 48 h; method in brief: as §3
# Hs-578T = test: Growth inhibition of human Hs578T cells incubated for 48 hrs by sulforhodamine B assay; format: functional; conditions: for CC50: read-out: LC50 (the source's name); method in brief: as §3
# OVCAR-5 = test: Growth inhibition of human OVCAR5 cells incubated for 48 hrs by sulforhodamine B assay; format: functional; conditions: OVCAR-5, 48 h; for CC50: read-out: LC50 (the source's name); method in brief: as §1
# NCI-H460 = test: Growth inhibition of human NCI-H460 cells incubated for 48 hrs by sulforhodamine B assay; format: functional; conditions: NCI-H460, 48 h; for CC50: read-out: LC50 (the source's name); method in brief: as §3
# UO-31 [1] = test: Growth inhibition of human UO31 cells incubated for 48 hrs by sulforhodamine B assay; format: functional; conditions: UO-31, 48 h; method in brief: as §2
# HCT-116 = test: Growth inhibition of human HCT116 cells incubated for 48 hrs by sulforhodamine B assay; format: functional; conditions: HCT-116, 48 h
# Method in brief: (§4)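 NCI five-dose SRB assay (100, 10, 1.0, 0.1, 0.01 µM) with 48 h exposure in RPMI-1640 with 5% FBS and 2 mM L-glutamine. Cells fixed with TCA and stained with SRB, read at 515 nm. GI50 is the concentration where [(Ti−Tz)/(C−Tz)]×100 = 50.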
# A549 = test: Growth inhibition of human A549/ATCC cells incubated for 48 hrs by sulforhodamine B assay; format: functional; conditions: A549, 48 h; method in brief: as §1
# K562 = test: Growth inhibition of human K562 cells incubated for 48 hrs by sulforhodamine B assay; format: functional; conditions: K562, 48 h; for CC50: read-out: LC50 (the source's name); method in brief: as §1
# NCI-H522 = test: Growth inhibition of human NCI-H522 cells incubated for 48 hrs by sulforhodamine B assay; format: functional; conditions: NCI-H522, 48 h; for CC50: read-out: LC50 (the source's name); method in brief: as §1
# UACC-257 = test: Growth inhibition of human UACC257 cells incubated for 48 hrs by sulforhodamine B assay; format: functional; conditions: UACC-257, 48 h; for CC50: read-out: LC50 (the source's name); method in brief: as §2
# SW-620 = test: Growth inhibition of human SW620 cells incubated for 48 hrs by sulforhodamine B assay; format: functional; conditions: SW-620, 48 h; for CC50: read-out: LC50 (the source's name); method in brief: as §2
# MCF7 = test: Growth inhibition of human MCF7 cells incubated for 48 hrs by sulforhodamine B assay; format: functional; conditions: MCF7, 48 h; for CC50: read-out: LC50 (the source's name); method in brief: as §1
# HOP-92 = test: Growth inhibition of human HOP92 cells incubated for 48 hrs by sulforhodamine B assay; format: functional; conditions: HOP-92, 48 h; method in brief: as §3
# A498 = test: Growth inhibition of human A498 cells incubated for 48 hrs by sulforhodamine B assay; format: functional; conditions: A498, 48 h; for CC50: read-out: LC50 (the source's name); method in brief: as §1
# DU-145 = test: Growth inhibition of human DU145 cells incubated for 48 hrs by sulforhodamine B assay; format: functional; conditions: DU-145, 48 h; method in brief: as §4
# NCI-H322M = test: Growth inhibition of human NCI-H322M cells incubated for 48 hrs by sulforhodamine B assay; format: functional; conditions: for CC50: read-out: LC50 (the source's name); method in brief: as §3
# SK-OV-3 = test: Growth inhibition of human SKOV3 cells incubated for 48 hrs by sulforhodamine B assay; format: functional; conditions: SK-OV-3, 48 h; for CC50: read-out: LC50 (the source's name); method in brief: as §1
# T47D = test: Growth inhibition of human T47D cells incubated for 48 hrs by sulforhodamine B assay; format: functional; conditions: for CC50: read-out: LC50 (the source's name); method in brief: as §2
# SF-295 = test: Growth inhibition of human SF295 cells incubated for 48 hrs by sulforhodamine B assay; format: functional; conditions: SF-295, 48 h; for CC50: read-out: LC50 (the source's name); method in brief: as §3
# UO-31 [2] = test: Growth inhibition of human UO31 cells at 10 uM incubated for 48 hrs by sulforhodamine B assay; format: functional, cell-based
# Method in brief: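 NCI-60 single-dose screen at 10 µM for 48 h. Cells were grown in RPMI-1640 with 5% FBS and 2 mM L-glutamine and preincubated 24 h before compound. Time-zero plates were TCA-fixed at compound addition. After exposure, cells were TCA-fixed, stained with SRB and read at 515 nm. Percentage growth was calculated against time-zero and untreated-control absorbances.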
# Cryptococcus neoformans = test: Growth inhibition of Cryptococcus neoformans ATCC 32264 at 7.8 ug/ml incubated for 48 hrs under dark condition by broth microdilution method relative to control; format: functional; conditions: ATCC 32264, 48 h, read-out: GI
# Method in brief: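 CLSI M27-A3 broth microdilution in RPMI-1640, DMSO ≤1%. Inoculum 1-5 × 10^3 CFU/mL. Incubated 48 h at 30 °C, dark. % inhibition = 100 − (OD405 test − sterility control)/(OD405 growth control − sterility control), with growth and sterility control wells. Triplicate.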
# BT-549 = test: Growth inhibition of human BT549 cells incubated for 48 hrs by sulforhodamine B assay; format: functional; conditions: BT-549, 48 h; for CC50: read-out: LC50 (the source's name); method in brief: as §4
# SK-MEL-5 = test: Growth inhibition of human SK-MEL-5 cells incubated for 48 hrs by sulforhodamine B assay; format: functional; conditions: SK-MEL-5, 48 h; for CC50: read-out: LC50 (the source's name); method in brief: as §1
# EKVX = test: Growth inhibition of human EKVX cells incubated for 48 hrs by sulforhodamine B assay; format: functional; method in brief: as §4
# [3] = read-out: LC50 (the source's name)
compound,measurement,setting,value
COc1ccc(C(=O)/C=C/c2cccc(Nc3ccnc4cc(Cl)ccc34)c2)cc1,GI50,NCI/ADR-RES,1160 nM
same,CC50,NCI/ADR-RES,> 100000 nM
same,GI50,U-251,1730 nM
same,CC50,U-251,23700 nM
same,GI50,Malme-3M,1790 nM
same,CC50,Malme-3M,> 100000 nM
same,GI50,KM12,2450 nM
same,CC50,KM12; [3],> 100000 nM
same,GI50,Hs-578T,3180 nM
same,CC50,Hs-578T,> 100000 nM
same,GI50,OVCAR-5,2600 nM
same,CC50,OVCAR-5,> 100000 nM
same,GI50,NCI-H460,2230 nM
same,CC50,NCI-H460,> 100000 nM
same,GI50,UO-31 [1],1030 nM
same,GI50,HCT-116,840 nM
same,LC50 (concentration killing 50% of cells),HCT-116,> 100000 nM
same,GI50,A549,2780 nM
same,LC50 (concentration giving 50% net cell kill),A549,> 100000 nM
same,GI50,K562,1640 nM
same,CC50,K562,83800 nM
same,GI50,NCI-H522,1880 nM
same,CC50,NCI-H522,> 100000 nM
same,GI50,UACC-257,2070 nM
same,CC50,UACC-257,> 100000 nM
same,GI50,SW-620,1980 nM
same,CC50,SW-620,> 100000 nM
same,GI50,MCF7,1820 nM
same,CC50,MCF7,> 100000 nM
same,GI50,HOP-92,1090 nM
same,LC50 (concentration giving 50% net cell kill),HOP-92,> 100000 nM
same,GI50,A498,3000 nM
same,CC50,A498,> 100000 nM
same,GI50,DU-145,2450 nM
same,CC50,DU-145; [3],> 100000 nM
same,GI50,NCI-H322M,2690 nM
same,CC50,NCI-H322M,> 100000 nM
same,GI50,SK-OV-3,2220 nM
same,CC50,SK-OV-3,> 100000 nM
same,GI50,T47D,660 nM
same,CC50,T47D,> 100000 nM
same,GI50,SF-295,690 nM
same,CC50,SF-295,> 100000 nM
same,growth inhibition (GI),UO-31 [2],Active
same,inhibition of growth at 7.8 µg/mL,Cryptococcus neoformans,2.47%
same,GI50,BT-549,1870 nM
same,CC50,BT-549,> 100000 nM
same,GI50,SK-MEL-5,1320 nM
same,CC50,SK-MEL-5,> 100000 nM
same,GI50,EKVX,1750 nM
same,LC50,EKVX,> 100000 nM
COc1cc(C(=O)/C=C/c2cccc(Nc3ccnc4cc(Cl)ccc34)c2)cc(OC)c1OC,GI50,NCI/ADR-RES,410 nM
same,CC50,NCI/ADR-RES,> 100000 nM
same,GI50,U-251,910 nM
same,CC50,U-251,5190 nM
same,GI50,Malme-3M,1460 nM
same,CC50,Malme-3M,7800 nM
same,GI50,KM12,440 nM
same,GI50,Hs-578T,2490 nM
same,CC50,Hs-578T,> 100000 nM
same,GI50,OVCAR-5,1700 nM
same,CC50,OVCAR-5,6370 nM
same,GI50,NCI-H460,1910 nM
same,CC50,NCI-H460,> 100000 nM
same,GI50,UO-31 [1],570 nM
same,CC50,UO-31 [1]; [3],4420 nM
same,GI50,HCT-116,350 nM
same,LC50 (concentration killing 50% of cells),HCT-116,3980 nM
same,GI50,A549,1480 nM
same,LC50 (concentration giving 50% net cell kill),A549,11500 nM
same,GI50,K562,400 nM
same,CC50,K562,> 100000 nM
same,GI50,NCI-H522,590 nM
same,CC50,NCI-H522,6230 nM
same,GI50,UACC-257,1430 nM
same,CC50,UACC-257,6530 nM
same,GI50,SW-620,450 nM
same,CC50,SW-620,> 100000 nM
same,GI50,MCF7,610 nM
same,CC50,MCF7,5240 nM
same,GI50,HOP-92,1470 nM
same,LC50 (concentration giving 50% net cell kill),HOP-92,> 100000 nM
same,GI50,A498,1540 nM
same,CC50,A498,> 100000 nM
same,GI50,DU-145,1460 nM
same,GI50,NCI-H322M,1520 nM
same,CC50,NCI-H322M,7080 nM
same,GI50,SK-OV-3,1940 nM
same,CC50,SK-OV-3,2610 nM
same,GI50,T47D,1220 nM
same,CC50,T47D,8260 nM
same,GI50,SF-295,1420 nM
same,CC50,SF-295,6470 nM
same,growth inhibition (GI),UO-31 [2],Active
same,inhibition of growth at 7.8 µg/mL,Cryptococcus neoformans,0%
same,GI50,BT-549,1230 nM
same,CC50,BT-549,6590 nM
same,GI50,SK-MEL-5,1380 nM
same,CC50,SK-MEL-5,5180 nM
same,GI50,EKVX,1620 nM
